Assay [1] has as its system A3G (APOBEC3G). The following applies: biochemical assays, prior studies, ref [14]–[18], cited from earlier work.
In assay [2] the test system is A3G (APOBEC3G). The assay is described as follows: PCR and restriction-based ssDNA deamination assay. In kind it is biochemical, human. The following applies: 10 nM A3G, 1 nM ssDNA, 37 °C, 30 min, pH 7.0, gel representative of >3 independent experiments.
The target in another assay is A3G-mycHis (APOBEC3G) (Homo sapiens, UniProt Q9HC16). The assay is described as follows: Fluorescence-based ssDNA cytosine deaminase assay with purified A3G-mycHis. The class given is biochemical. The following applies: for reproducibility of A3G inhibitory activity (in words): introductory summary of own findings, assay format not stated. Put shortly: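 Human A3G-mycHis purified by C-terminal His tag from HEK293T cells and diluted in pH 7.4 Tris buffer with Triton and protease inhibitors. Enzyme incubated with 10 pmol 6-FAM/TAMRA ssDNA containing one CCC site. Then UDG treatment for 2 hrs at 37 °C, NaOH cleavage for 30 min, and neutralisation. Fluorescence read at ex 490/em 520 nm. Peptides from 10 mM DMSO stocks; n = 3, mean ± SEM; IC50 from curve fit.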
A3G-mycHis (APOBEC3G), sequence (Q9HC16 whole entry): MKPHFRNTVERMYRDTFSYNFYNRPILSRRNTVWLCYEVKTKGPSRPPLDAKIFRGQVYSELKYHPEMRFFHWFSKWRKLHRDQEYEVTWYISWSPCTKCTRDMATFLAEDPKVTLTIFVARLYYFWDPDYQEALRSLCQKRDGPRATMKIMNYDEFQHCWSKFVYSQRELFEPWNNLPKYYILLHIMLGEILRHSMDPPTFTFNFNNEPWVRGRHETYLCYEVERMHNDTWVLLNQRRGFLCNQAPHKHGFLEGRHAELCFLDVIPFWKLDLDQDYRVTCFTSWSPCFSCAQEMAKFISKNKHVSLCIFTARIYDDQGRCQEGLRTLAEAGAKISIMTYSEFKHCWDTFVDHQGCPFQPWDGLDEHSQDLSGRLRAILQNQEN

Where two headings read alike, the source gives them in different places.

On to H-VKHHMYISGKAKGWF-OH [Vif25–39], for which the entries for the “published A3G inhibitory activity (in words)” value with A3G (APOBEC3G) [1] and in the assay with A3G (APOBEC3G) [1] (listed as Vif peptide 25–39) were “low micromolar inhibitory activities” and “sub-micromolar inhibitory activities”, respectively. Also, in the assay with A3G (APOBEC3G) [2], the “A3G inhibitory effect (in words)” value is “no inhibitory effect”. On A3G-mycHis (APOBEC3G), the “reproducibility of A3G inhibitory activity (in words)” value was “did not find significant A3G inhibitory activity”.
As for H-QLIHLYYFDCFSESA-OH [compound 6044], the “published A3G inhibitory activity (in words)” value in the assay on A3G (APOBEC3G) [1] (listed as Vif 105–119) is “low micromolar inhibitory activities”; in the assay with A3G (APOBEC3G) [1] (listed as Vif peptide 105–119), “sub-micromolar inhibitory activities”. Moreover, on A3G-mycHis (APOBEC3G) (conclusion from scrambled and reverse peptide comparison), the “specificity of A3G inhibition (in words)” value is reported as “non-specific”. In addition, on A3G-mycHis (APOBEC3G), the “reproducibility of A3G inhibitory activity (in words)” value is “reproducible A3G inhibitory activity”.
